Compounds with a hit are over-represented: about 2.8% of the library has one in this group of screens.
Calb biofilm kill: clotrimazole potentiators killing C. albicans biofilm, primary screen, 4-compound mixtures. C. albicans biofilm persisters + clotrimazole, fluorescence viability; primary screen in compound mixtures of four per well. inhibition, % at 7.6 µM. hit rate 0.02% among 120,000. AID 1242, 2008;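 active means inhibition above 30.3% in the primary screen of four-compound pools, then above 30% when the compound was retested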;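 further: compounds exposed to preformed 24 h biofilms for 48 h; 0% = untreated biofilm control and 100% = clotrimazole plus chlorhexidine kill blank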
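Test system: C. albicans biofilms. Buffer or medium: RPMI/MOPS medium, pH 7.0. Timing: 48 h compound exposure at 37 °C. Technique: Alamar Blue fluorescence. Evaluation: percent inhibition of biofilm viability.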
Mcl1 Noxa PPI: Mcl-1/Noxa binding inhibitors, primary screen, biochemical, TR-FRET, 1536-well | Induced myeloid leukemia cell differentiation protein Mcl-1 (Homo sapiens), Q07820 | TR-FRET Mcl-1/Noxa peptide binding, 2 h | inhibition, % at 21.7 µM | hit rate 1.5% among 220,000;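 active means compounds that cut the protein-peptide binding signal by more than 50% relative to plate controls in a single-dose test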;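 further: His-tagged Mcl-1 with rhodamine Noxa BH3 peptide and terbium anti-His antibody; 0% = Mcl-1 plus Noxa peptide wells and 100% = peptide-only wells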
Target sequence (Q07820 whole entry, looked up): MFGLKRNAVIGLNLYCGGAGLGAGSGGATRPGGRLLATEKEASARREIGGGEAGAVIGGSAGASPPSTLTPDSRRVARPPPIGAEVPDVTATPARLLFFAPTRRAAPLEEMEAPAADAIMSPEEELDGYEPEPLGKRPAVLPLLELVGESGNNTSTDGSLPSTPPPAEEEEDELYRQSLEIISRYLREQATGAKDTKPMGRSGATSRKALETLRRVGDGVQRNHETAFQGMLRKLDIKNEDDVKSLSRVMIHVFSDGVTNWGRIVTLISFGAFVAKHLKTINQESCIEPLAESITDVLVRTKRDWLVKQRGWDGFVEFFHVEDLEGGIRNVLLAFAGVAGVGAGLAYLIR
Bim-Mcl-1: inhibitors of Bim peptide binding to Mcl-1, primary screen, biochemical, bead-based flow cytometry, multiplex | Bim peptide-Mcl-1 binding | inhibition, % at 10 µM | hit rate 0.1% among 190,000 | AID 1009, 2008; in the data active means inhibition above about 40%;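 further: 0% = no compound tracer wells and 100% = peptide blocker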
Arbovirus inh: antivirals against arbovirus infection, primary screen, cell-based, full library, 10K replicate subset | arbovirus infection cell-based antiviral screen | AID 1251, 2008 | inhibition, % at 10 µM | hit rate 0.37% among 200,000; in the data active means inhibition above about 30%
Mcl1 Bid PPI: Mcl-1/Bid binding inhibitors, primary screen, biochemical, TR-FRET, 1536-well. Induced myeloid leukemia cell differentiation protein Mcl-1 (Homo sapiens), Q07820. TR-FRET Mcl-1/Bid-Dy647 peptide binding. inhibition, % at 21.7 µM. hit rate 0.97% among 220,000;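 active means compounds that cut the binding signal by more than half at the single screening dose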;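 further: His-tagged Mcl-1 with europium anti-His antibody binding Bid BH3 peptide; 0% = Mcl-1 plus peptide wells and 100% = peptide-only wells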
m-calpain inh: inhibitors of pig calpain II, primary screen, biochemical, fluorogenic peptide substrate, 1536-well; purified calpain II, 30 min; inhibition, % at 16 µM; hit rate 0.37% among 220,000; AID 1236, 2008;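 active means inhibition above about 50%, limit read from the data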
Active calls of the source: *; i = inactive; . = no result shown.

SMILES	Calb biofilm kill	Mcl1 Noxa PPI	Bim-Mcl-1	Arbovirus inh	Mcl1 Bid PPI	m-calpain inh
O=C1C=CC(=O)N1c1ccc(Sc2ccc([N+](=O)[O-])cc2)cc1	7	73*	.	.	40	24
CCOC(=O)c1[nH]c(C)c(C(=O)OCCOc2cccc(C)c2)c1C	16	10	20	4	-18	10
Cc1ccc(C)c(N2CCN(c3ccncc3N)CC2)c1	16	20	.	.	-21	-11
CC1CCCN(c2nc(N(C)c3ccccc3)nc(N)c2[N+](=O)[O-])C1 (stereo not drawn)	14	5	.	.	-1	26
CC(=O)Nc1ccc(S(=O)(=O)Nc2nc3ccccc3nc2Nc2ccc(N)cc2)cc1	18	58*	.	.	-145	-29
Cc1c(S(=O)(=O)N2CCN(c3ccccc3)CC2)c(=O)n(C)c(=O)n1C	24	-15	.	.	-26	-16
CN(C1CCCCC1)S(=O)(=O)c1cccc(C#N)c1	11	8	-4	2	-4	-17
O=C1CCCC2(O)C1C(c1cccc(Br)c1)NC(=O)N2Cc1ccccc1 (stereo not drawn)	12	-2	41*	0	-35	4
O=C1c2ccccc2C(=O)N1CCCCN(C(=O)c1ccco1)c1ccc(Cl)cc1	.	21	-3	3	-4	20
O=C(CSc1nc(-c2ccccc2)cs1)NC(=O)NCc1ccco1	.	5	-5	1	5	7
CC1Cc2ccccc2N1S(=O)(=O)c1cccc(C(=O)N2CC(=O)Nc3ccccc32)c1 (stereo not drawn)	21	42	.	.	-51	-5
COc1ccc2c(c1)C=C([C@@H]1C[C@H]3CN(c4ccccc4)C(=O)[C@]34CCCN14)CO2	5	3	-7	1	-18	26
N#Cc1cccc(NC(=O)CSc2ccc3c4c(cccc24)C(=O)c2ccccc2-3)c1	.	22	-1	-20	74*	-51
CC(C)n1c(=S)[nH]c2scc(-c3cccs3)c2c1=O	23	73*	.	.	-17	59*
COc1ccccc1CNC(=O)/C=C/c1ccc(Br)o1	43	70*	3	1	23	-78
Cc1ccc(-n2c(SCC(=O)NCc3ccco3)nc3sc4c(c3c2=O)CC(C)(C)SC4)cc1	.	-85	2	2	89*	22
COc1ccc2c(=O)c3c(=O)n(CCc4ccccc4)c(C(C)C)nc3oc2c1	20	10	.	.	77*	-2
Cc1ccc(NC(=O)CCC(=O)NNC(=O)NC2CCCCC2)c(C)c1	17	2	-1	0	1	-13
COc1cccc(CNC(=O)CCC2CCCN(C(=O)C3CCOCC3)C2)c1 (stereo not drawn)	5	3	-2	3	-23	-14
CCCCN=C1NN=C(c2cccc([N+](=O)[O-])c2)CS1	16	51*	3	-10	9	37
CCN(CC)S(=O)(=O)c1ccc(N2CCOCC2)c(NC(=O)c2ccc(C#N)cc2)c1	5	8	-2	6	-17	-15
COC(=O)c1ccccc1Nc1ccccc1	.	-10	3	-3	-27	3
COc1ccc(-c2csc(NC(=O)c3ccccc3NS(=O)(=O)c3ccc(F)c(F)c3)n2)cc1	-24	34	1	-33	4	61*
Cc1sc(NC(=S)NC(=O)c2cccs2)nc1-c1ccc(C(C)C)cc1	.	5	0	-19	-22	62*
CCOC(=O)c1cc[nH]c1CC(=O)NC	20	-13	.	.	-53	-7
SMILES	Calb biofilm kill	Mcl1 Noxa PPI	Bim-Mcl-1	Arbovirus inh	Mcl1 Bid PPI	m-calpain inh
Cc1onc(-c2ccccc2)c1C(=O)NC(=S)Nc1sc2c(c1C#N)CCCC2	11	44	-4	-1	7	14
O=C(O)c1cccc(Cn2c(Cl)c(/C=N/NC(=O)c3ccccc3)sc2=O)c1	.	15	-2	16	-21	-10
O=C(O)c1cc(Cl)c2c(c1)OCO2	10	-2	.	.	-30	-20
O=C(Oc1ccc(NC2=C(Cl)C(=O)c3ccccc3C2=O)cc1)c1ccc([N+](=O)[O-])cc1	16	92*	-2	-37	70*	-20
CCCCCCc1cc2cc(-c3nnc(-c4ccccc4OC)o3)c(=O)oc2cc1O	.	27	-11	-3	14	-188
O=C(COC(=O)c1c(F)cccc1F)Nc1ccc2[nH]c(=O)[nH]c2c1	14	72*	4	3	-33	-65
N#C/C(=C(/O)COC(=O)c1ccc(Cl)c(S(=O)(=O)N2CCOCC2)c1)c1nc2ccccc2[nH]1	3	52*	-1	-9	-1	-86
Cc1ccc(-c2csc(NC(=O)/C=C/c3ccco3)c2C(=O)O)cc1	6	9	-1	71*	-21	28
CCOC(=O)C1CCN(C(=O)c2cc3c(=O)n4ccccc4nc3n2C)CC1	18	15	0	0	-7	i
CC1CCC2C(=O)N(c3ccc(NC4CCCCC4)c([N+](=O)[O-])c3)C(=O)C2C1 (stereo not drawn)	9	4	-3	-7	-6	40
CCOC(=O)NC(=O)c1cn(Nc2ccccc2C(F)(F)F)c(=O)[nH]c1=O	23	10	.	.	-18	-6
CCc1nn2cc(C(=O)c3ccccc3O)cnc2c1-c1ccc(F)cc1	8	10	-2	41*	-23	3
CCOC(=O)c1c(C)[nH]c(C(=O)CSc2nnc(-c3ccncc3)n2CC)c1C	.	2	-1	1	11	2
Cc1nnc(NC(=O)CSc2ccc(-c3ccco3)nn2)s1	9	56*	4	25	-56	-78
O=C(NC(=S)Nc1c(Cl)ccc2nsnc12)c1ccco1	13	25	-4	6	-42	1
Cc1ccnc2nc(C(=O)OCC(=O)NC(=O)NCc3ccco3)nn12	20	9	2	7	-17	7
CCc1ccc(C(=O)OCC(=O)c2c(N)n(CC(C)C)c(=O)n(C)c2=O)cc1	-2	5	2	4	-21	82*
O=C(Cc1ccccc1)NC(NC(=S)Nc1cc(Cl)ccc1Cl)C(Cl)(Cl)Cl (stereo not drawn)	.	-7	-1	5	-6	51*
CC1CCN(CCCn2c(=S)[nH]c3c(sc4ccc([N+](=O)[O-])cc43)c2=O)CC1	21	48	1	-1	-41	-1
CC(NC(=O)Nc1ccccn1)N1C(=O)C2C3C=CC(C3)C2C1=O (stereo not drawn)	.	-4	48*	-4	-11	9
FC(F)(F)C1=CC(c2ccccc2)=NCCN1	.	88*	-2	5	-24	3
Cc1ccc(/C=c2/sc3nnc(-c4ccccc4Cl)n3c2=O)o1	.	39	-5	1	-22	-28
S=C(NCc1ccccc1)N1CCn2cccc2C1c1cccnc1 (stereo not drawn)	8	3	0	34*	-24	9

Screening results from PubChem BioAssay.
